Laboratory results as given in ChEMBL document CHEMBL1145957 (J Med Chem, 2003).
Values belong to the compound of their own block, whether it stands above or below them.

Tests used:
[1] = tested on: Trypanosoma brucei; assay: Minimum effective concentration in vitro against the bloodstream trypomastigote form of Trypanosoma brucei; type: functional; conditions: read-out: MEC
Method in brief: (§1)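 T. brucei brucei AnTat 1.9 bloodstream forms kept cell-free at 10⁵ trypanosomes/mL. Drug added in 10-fold dilutions, 50 to 0.01 μM final, 16 replicates per dilution and control. Incubated 48 h at 37 °C, 5% CO2.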

[2] = tested on: Trypanosoma brucei; assay: Effective concentration in vitro against the bloodstream trypomastigote form of Trypanosoma brucei; type: functional, organism-based; method in brief: as §1
[3] = tested on: Trypanosoma cruzi; assay: In vitro percent inhibition against mouse peritoneal macrophages infected with Trypanosoma cruzi at 12.5 uM concentration; type: functional
Method in brief: (§2)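 Mouse peritoneal macrophages seeded at 30 000 cells/well. After 24 h, about 100 000 T. cruzi Tulahen CL2 trypomastigotes per well added with 2-fold drug dilutions. Incubated 4 days at 37 °C, 5% CO2; uninfected cultures treated alike. Reduction of total parasite load (free trypomastigotes plus intracellular amastigotes) versus untreated controls scored microscopically.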

[4] = tested on: Homo sapiens (MRC-5 cells); assay: Concentration that cause cytotoxicity at 12.5 uM concentration
[5] = tested on: Leishmania infantum; assay: In vitro percent inhibition against mouse peritoneal macrophages infected with Leishmania infantum at 25 uM concentration; type: functional
Method in brief: (§3)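 Primary mouse peritoneal macrophages seeded at 30 000 cells/well. After 24 h, spleen-derived L. infantum (MOHM/MA BE/67) amastigotes added at a 10:1 infection ratio with 2-fold drug dilutions. Incubated 5 days at 37 °C, 5% CO2; uninfected cultures treated in parallel. Total parasite load or infected-macrophage count scored microscopically on Wright-stained slides, versus untreated controls.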

[6] = tested on: Leishmania infantum; assay: In vitro percent inhibition against mouse peritoneal macrophages infected with Leishmania infantum at 3.1 uM concentration; type: functional; method in brief: as §3
[7] = tested on: Leishmania infantum; assay: In vitro percent inhibition against mouse peritoneal macrophages infected with Leishmania infantum at 12.5 uM concentration; type: functional; method in brief: as §3
[8] = tested on: Leishmania infantum; assay: In vitro percent inhibition against mouse peritoneal macrophages infected with Leishmania infantum at 6.2 uM concentration; type: functional; method in brief: as §3
[9] = tested on: Homo sapiens (MRC-5 cells); assay: Concentration that cause cytotoxicity at 25 uM concentration
[10] = tested on: Trypanosoma cruzi; assay: In vitro percent inhibition against mouse peritoneal macrophages infected with Trypanosoma cruzi at 3.1 uM concentration; type: functional; method in brief: as §2
[11] = tested on: Trypanosoma cruzi; assay: In vitro percent inhibition against mouse peritoneal macrophages infected with Trypanosoma cruzi at 6.2 uM concentration; type: functional; method in brief: as §2
[12] = tested on: Homo sapiens (MRC-5 cells); assay: Concentration that cause cytotoxicity at 6.2 uM concentration
[13] = tested on: Trypanosoma cruzi; assay: In vitro percent inhibition against mouse peritoneal macrophages infected with Trypanosoma cruzi at 25 uM concentration; type: functional; method in brief: as §2
[14] = tested on: Homo sapiens (MRC-5 cells); assay: Concentration that cause cytotoxicity at 3.1 uM concentration
[15] = tested on: Trypanosoma cruzi; assay: Percent inhibition in vitro against intracellular form of Trypanosoma cruzi at 3 uM concentration; type: functional
Method in brief: (§4)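 T. cruzi Y strain (MHOM/BR/OO/Y) trypomastigotes, grown in L6 myoblast cultures, infect mouse peritoneal macrophages in medium with drug from 90 to 3 μM. Incubation 72 h at 37 °C. Activity read as percent of infected macrophages in treated cultures.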

[16] = tested on: Trypanosoma cruzi; assay: Percent inhibition in vitro against intracellular form of Trypanosoma cruzi at 90 uM concentration; type: functional; method in brief: as §4
[17] = tested on: Trypanosoma cruzi; assay: Percent inhibition in vitro against intracellular form of Trypanosoma cruzi at 10 uM concentration; type: functional; method in brief: as §4
[18] = tested on: Trypanosoma cruzi; assay: Effective dose against Trypanosoma cruzi; type: functional
[19] = tested on: Trypanosoma cruzi; assay: Percent inhibition in vitro against intracellular form of Trypanosoma cruzi at 30 uM concentration; type: functional; method in brief: as §4
[20] = tested on: Homo sapiens (MRC-5 cells); assay: Concentration that cause cytotoxicity at 25 uM concentration in human MRC-5 cells
[21] = tested on: Homo sapiens (MRC-5 cells); assay: Concentration that cause cytotoxicity at 12.5 uM concentration in human MRC-5 cells
[22] = tested on: Homo sapiens (MRC-5 cells); assay: Concentration that cause cytotoxicity at 6.2 uM concentration in human MRC-5 cells
[23] = tested on: Homo sapiens (MRC-5 cells); assay: Concentration that cause cytotoxicity at 3.1 uM concentration in human MRC-5 cells
[24] = tested on: Trypanosoma cruzi; assay: In vitro percent inhibition against mouse peritoneal macrophages infected with Trypanosoma cruzi at 25 uM concentration; Toxic for macrophage; type: functional, organism-based; method in brief: as §2
[25] = tested on: Leishmania infantum; assay: In vitro percent inhibition against mouse peritoneal macrophages infected with Leishmania infantum at 25 uM concentration; Toxic for macrophage; type: functional, organism-based; method in brief: as §3
[26] = tested on: Homo sapiens (MRC-5 cells); assay: Concentration that cause cytotoxicity at 1.5 uM concentration
[27] = tested on: Leishmania donovani; assay: Percent inhibition in vitro against intracellular form of Leishmania donovani at 90 uM concentration; type: functional
Method in brief: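 Hamster-spleen-derived L. donovani (MHOM/ET/67/L82) amastigotes infect mouse peritoneal macrophages in chamber slides. Infected cells kept with drug across 90–3 μM in quadruplicate for 7 days at 37 °C. Activity taken as percentage of macrophages cleared of amastigotes; sodium stibogluconate served as positive control.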

Compound: Cn1c([N+](=O)[O-])cnc1-c1nnc(NC(=O)C(F)(F)F)s1
minimal effective concentration [1]: 31 µM

Compound: Nc1nnc(-c2ccc([N+](=O)[O-])o2)o1
minimal effective concentration [1]: > 51 µM

EC50 [2]: 20 nM
Compound: Cc1ccc(C(=O)Nc2ccc(S(=O)(=O)O)c3cc(S(=O)(=O)O)cc(S(=O)(=O)O)c23)cc1NC(=O)c1cccc(NC(=O)Nc2cccc(C(=O)Nc3cc(C(=O)Nc4ccc(S(=O)(=O)O)c5cc(S(=O)(=O)O)cc(S(=O)(=O)O)c45)ccc3C)c2)c1 [SURAMIN]
minimal effective concentration [1]: 0.8 µM

Compound: Cn1c(-c2nnc(N)s2)nc(Sc2ccccc2)c1[N+](=O)[O-]
inhibition at 12.5 µM [3]: 60%
inhibition at 12.5 µM [4]: 3%
inhibition at 25 µM [5]: 0%
inhibition at 3.1 µM [6]: 0%
inhibition at 12.5 µM [7]: 0%
inhibition at 6.2 µM [8]: 0%
inhibition at 25 µM [9]: 40%
inhibition at 3.1 µM [10]: 0%
inhibition at 6.2 µM [11]: 0%
inhibition at 6.2 µM [12]: 0%
inhibition at 25 µM [13]: 80%

Compound: Nc1nnc(-c2ccc([N+](=O)[O-])o2)s1
inhibition at 12.5 µM [4]: 0%
inhibition at 25 µM [5]: 40%
inhibition at 6.2 µM [8]: 0%
inhibition at 25 µM [9]: 4%
inhibition at 6.2 µM [11]: 95%
inhibition at 6.2 µM [12]: 0%
inhibition at 3.1 µM [14]: 0%

Compound: Cn1c([N+](=O)[O-])cnc1/C=N/N=C(/N)S
inhibition at 3 µM [15]: 54%
inhibition at 90 µM [16]: 99%
inhibition at 10 µM [17]: 71%
ED50 [18]: 3.3 µM
inhibition at 30 µM [19]: 93%

Compound: NC(=O)N/N=C/c1ccc([N+](=O)[O-])o1 [NITROFURAZONE]
Inhibition [20]: 0%
Inhibition [21]: 0%
Inhibition [22]: 0%
inhibition at 25 µM [5]: 0%
Inhibition [23]: 0%
inhibition at 6.2 µM [8]: 0%
inhibition at 6.2 µM [11]: 40%
minimal effective concentration [1]: 5 µM
inhibition at 25 µM [13]: 99%

EC50 [2]: 200 nM
Compound: CC(=O)Nc1nnc(-c2ncc([N+](=O)[O-])n2C)s1
inhibition at 12.5 µM [3]: 99%
inhibition at 12.5 µM [4]: 0%
inhibition at 25 µM [5]: 40%
inhibition at 3.1 µM [6]: 0%
inhibition at 12.5 µM [7]: 40%
inhibition at 6.2 µM [8]: 0%
inhibition at 25 µM [9]: 0%
inhibition at 3.1 µM [10]: 99%
inhibition at 6.2 µM [11]: 99%
minimal effective concentration [1]: 1.6 µM
inhibition at 6.2 µM [12]: 0%
inhibition at 25 µM [13]: 99%

Compound: Cn1c([N+](=O)[O-])cnc1-c1nnc(NC(=O)CCCC(=O)NC2C(O)OC(CO)C(O)C2O)s1 (centres undefined)
inhibition at 12.5 µM [3]: 99%
inhibition at 25 µM [5]: 0%
inhibition at 3.1 µM [6]: 0%
inhibition at 12.5 µM [7]: 0%
inhibition at 6.2 µM [8]: 0%
inhibition at 3.1 µM [10]: 20%
inhibition at 6.2 µM [11]: 60%
inhibition at 25 µM [13]: 99%

EC50 [2]: 500 nM
Compound: Cn1c(-c2nnc(N)s2)nc(Br)c1[N+](=O)[O-]
minimal effective concentration [1]: 3.3 µM

EC50 [2]: 8000 nM
Compound: Cn1c([N+](=O)[O-])cnc1S(C)(=O)=O
inhibition [24]: Toxic for macrophage
inhibition at 12.5 µM [3]: 0%
inhibition at 12.5 µM [4]: 29%
inhibition at 3.1 µM [6]: 0%
inhibition at 12.5 µM [7]: 0%
inhibition [25]: Toxic for macrophage
inhibition at 1.5 µM [26]: 21%
inhibition at 6.2 µM [8]: 0%
inhibition at 25 µM [9]: 85%
inhibition at 3.1 µM [10]: 0%
inhibition at 6.2 µM [11]: 0%
minimal effective concentration [1]: > 49 µM
inhibition at 3.1 µM [14]: 28%

EC50 [2]: > 41000 nM
Compound: Cc1nc(-c2nnc(N)s2)n(C)c1[N+](=O)[O-]
minimal effective concentration [1]: > 41 µM

Compound: Cn1c(-c2nnc(N)s2)nc(N2CCCCC2)c1[N+](=O)[O-]
inhibition at 90 µM [16]: 41%
inhibition at 10 µM [17]: 0%
inhibition at 30 µM [19]: 3%
inhibition at 90 µM [27]: 0%

EC50 [2]: 25000 nM
Compound: Cn1c(-c2nnc(N)s2)nc(C(F)(F)F)c1[N+](=O)[O-]
minimal effective concentration [1]: > 34 µM

Compound: N/C(S)=N/N=C/c1ccc([N+](=O)[O-])s1
inhibition at 12.5 µM [4]: 0%
inhibition at 25 µM [5]: 40%
inhibition at 6.2 µM [8]: 0%
inhibition at 25 µM [9]: 0%
inhibition at 6.2 µM [11]: 40%
inhibition at 6.2 µM [12]: 0%
inhibition at 3.1 µM [14]: 0%
inhibition at 25 µM [13]: 90%
